By pEC50 is commonly meant −log10 of the EC50, conventionally taken in molar units. Lower therefore signals a large EC50.

pEC50: −log10 of the molar value. Calls of active or inactive are those of the source. The rule behind the calls is not given here.

Common to all, as to type: functional
Experiment [1] has as its target T1, Peroxisome proliferator-activated receptor gamma (Homo sapiens, UniProt P37231).
T1 sequence (P37231 whole entry): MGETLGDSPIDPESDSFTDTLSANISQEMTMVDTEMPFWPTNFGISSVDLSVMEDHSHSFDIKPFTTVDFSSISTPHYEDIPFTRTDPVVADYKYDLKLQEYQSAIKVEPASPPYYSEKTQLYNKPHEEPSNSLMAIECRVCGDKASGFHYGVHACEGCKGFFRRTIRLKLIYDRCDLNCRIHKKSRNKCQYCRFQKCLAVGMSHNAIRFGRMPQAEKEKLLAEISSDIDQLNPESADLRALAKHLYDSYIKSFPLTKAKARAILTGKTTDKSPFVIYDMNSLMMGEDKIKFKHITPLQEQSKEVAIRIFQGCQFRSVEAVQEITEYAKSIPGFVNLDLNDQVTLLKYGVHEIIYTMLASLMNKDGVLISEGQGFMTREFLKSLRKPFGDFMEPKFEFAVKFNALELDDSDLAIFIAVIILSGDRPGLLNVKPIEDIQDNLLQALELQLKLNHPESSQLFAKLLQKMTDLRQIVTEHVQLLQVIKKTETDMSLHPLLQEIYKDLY
Kind of experiment: Agonist activity at human PPARgamma by Gal4 transactivation assay. The essentials: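 Human PPARγ Gal4-hybrid luciferase reporter transactivation assay. EC50 was calculated from concentration-response data, with maximum activation taken at the highest tested concentration.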

The target of experiment [2] is T2, Peroxisome proliferator-activated receptor delta (Homo sapiens) (UniProt Q03181).
T2 sequence (whole entry): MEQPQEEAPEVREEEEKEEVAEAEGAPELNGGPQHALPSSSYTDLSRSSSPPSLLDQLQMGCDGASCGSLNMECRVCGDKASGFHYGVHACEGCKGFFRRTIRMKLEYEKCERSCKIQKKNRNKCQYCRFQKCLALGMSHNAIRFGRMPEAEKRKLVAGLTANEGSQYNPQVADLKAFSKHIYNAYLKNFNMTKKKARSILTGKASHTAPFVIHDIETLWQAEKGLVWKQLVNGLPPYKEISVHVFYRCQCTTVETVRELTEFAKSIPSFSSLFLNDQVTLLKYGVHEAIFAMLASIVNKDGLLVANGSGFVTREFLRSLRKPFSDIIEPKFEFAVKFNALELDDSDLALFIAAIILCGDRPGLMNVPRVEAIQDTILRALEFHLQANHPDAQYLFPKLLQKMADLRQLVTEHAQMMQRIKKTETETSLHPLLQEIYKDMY
Kind of experiment: Agonist activity at human PPARdelta at 10 uM by Gal4 transactivation assay relative to pioglitazone.

Experiment [3] has as its target T3, Peroxisome proliferator-activated receptor alpha (Homo sapiens) (UniProt Q07869).
T3 sequence (whole entry): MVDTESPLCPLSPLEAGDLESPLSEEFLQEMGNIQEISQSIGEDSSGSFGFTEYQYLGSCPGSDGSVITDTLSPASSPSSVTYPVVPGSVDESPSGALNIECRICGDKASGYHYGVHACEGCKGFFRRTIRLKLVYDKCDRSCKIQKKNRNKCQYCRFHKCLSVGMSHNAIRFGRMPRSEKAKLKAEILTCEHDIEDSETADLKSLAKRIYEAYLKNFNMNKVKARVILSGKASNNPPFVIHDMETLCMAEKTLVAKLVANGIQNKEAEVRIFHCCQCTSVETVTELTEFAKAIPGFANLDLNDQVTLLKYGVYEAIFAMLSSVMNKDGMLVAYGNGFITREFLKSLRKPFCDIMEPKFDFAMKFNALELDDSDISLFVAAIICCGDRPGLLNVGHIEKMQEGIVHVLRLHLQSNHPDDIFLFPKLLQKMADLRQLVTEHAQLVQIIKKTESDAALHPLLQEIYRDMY
Briefly: Agonist activity at human PPARalpha at 10 uM by Gal4 transactivation assay relative to pioglitazone.

Experiment [4] concerns the target T4, Peroxisome proliferator-activated receptor gamma (Homo sapiens) (UniProt P37231).
T4 sequence (whole entry): T1 sequence (P37231 whole entry)
Briefly: (§1) Agonist activity at human PPARgamma at 10 uM by Gal4 transactivation assay relative to pioglitazone. The essentials:
(§2)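 Cell-based Gal4-hybrid transactivation assay with a luciferase reporter for human PPARγ. Compounds were tested at 10 µM. Activation is expressed relative to 1 µM pioglitazone, which was set as 100% activation. Values are the mean and standard deviation of at least three independent experiments.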

The target in experiment [5] is T1, Peroxisome proliferator-activated receptor gamma. The description is as §1. The method, boiled down: as §2

`CCCCCCCOC(=O)C1C(c2ccccc2)C(C(=O)O)C1c1ccccc1` (stereo not given) showed a pEC50 in experiment [1] of 5.07. Also, the outcome in experiment [2] and in experiment [3] was inactive. This compound came in with an Activity in experiment [4] of 153%.

`Cc1ccccc1OC(=O)C1C(c2ccccc2)C(C(=O)O)C1c1ccccc1` (stereo not given) gave a pEC50 in experiment [1] of 5.00. Besides, the result in experiment [2] and in experiment [3] was inactive. Besides, the Activity in experiment [4] is 138%.

Take `O=C(O)C1C(c2ccccc2)C(C(=O)Oc2ccc(O)cc2)C1c1ccccc1` (stereo not given): the result in experiment [2] and in experiment [3] was inactive. The EC50 entry in experiment [5] was “Not Active”.

With `O=C(O)C1C(c2ccccc2)C(C(=O)N2CCOCC2)C1c1ccccc1` (stereo not given), the result in experiment [2] and in experiment [3] was inactive. For the same compound, the EC50 entry in experiment [5] is on record as “Not Active”.

In the case of `CCCCCCOC(=O)C1C(c2ccccc2)C(C(=O)O)C1c1ccccc1` (stereo not given), in experiment [1], the pEC50 was 5.44. Further, the result in experiment [2] and in experiment [3] was inactive. The compound also registered an Activity in experiment [4] of 66%.

As to `CCCCCCCCOC(=O)C1C(c2ccccc2)C(C(=O)O)C1c1ccccc1` (stereo not given), the pEC50 in experiment [1] is 5.03. Besides, the result in experiment [2] and in experiment [3] was inactive. Moreover, in experiment [4], the Activity worked out at 100%.

Turning to `CC(C)OC(=O)C1C(c2ccccc2)C(C(=O)O)C1c1ccccc1` (stereo not given), the result in experiment [2] and in experiment [3] was inactive. Also, in experiment [5], the EC50 result is “Not Active”.

For the compound `CC(C)CCOC(=O)C1C(c2ccccc2)C(C(=O)O)C1c1ccccc1` (stereo not given), in experiment [1], the pEC50 was 5.32. Moreover, the outcome in experiment [2] and in experiment [3] was inactive. In addition, in experiment [4], the Activity worked out at 71%.

`O=C(O)C1C(c2ccccc2)C(C(=O)O)C1c1ccccc1` (stereo not given): the outcome in experiment [2] and in experiment [3] was inactive. The EC50 result in experiment [5] was “Not Active”.

For the compound `O=C(O)C1C(c2ccccc2)C(C(=O)OCCCO)C1c1ccccc1` (stereo not given), the result in experiment [2] and in experiment [3] was inactive. For the same compound, in experiment [5], the EC50 result is given as “Not Active”.

Regarding `O=C(O)C1C(c2ccccc2)C(C(=O)OCCO)C1c1ccccc1` (stereo not given), the result in experiment [2] and in experiment [3] was inactive. Also, in experiment [5], the EC50 entry is “Not Active”.

As for `O=C(O)C1C(c2ccccc2)C(C(=O)N2CCCCC2)C1c1ccccc1` (stereo not given), the result in experiment [2] and in experiment [3] was inactive. Further, in experiment [5], the EC50 result was “Not Active”.

Consider `COC(=O)C1C(c2ccccc2)C(C(=O)OC)C1c1ccccc1` (stereo not given), for which the outcome in experiment [2] and in experiment [3] was inactive. The EC50 entry in experiment [5] is listed as “Not Active”.

For the compound `Cc1cccc(OC(=O)C2C(c3ccccc3)C(C(=O)O)C2c2ccccc2)c1` (stereo not given), in experiment [1], the pEC50 was 5.48. The result in experiment [2] and in experiment [3] was inactive. Also, in experiment [4], the Activity worked out at 123%.

On to `CCC(C)OC(=O)C1C(c2ccccc2)C(C(=O)O)C1c1ccccc1` (stereo not given), for which the pEC50 in experiment [1] was < 5.00. Moreover, the result in experiment [2] and in experiment [3] was inactive. The compound further showed an Activity in experiment [4] of 23%.

In the case of `COC(=O)C1C(c2ccccc2)C(C(=O)OCc2ccccc2)C1c1ccccc1` (stereo not given), the result in experiment [2] and in experiment [3] was inactive. In experiment [5], the EC50 entry is listed as “Not Active”.

The values are drawn from ChEMBL document CHEMBL1157895, “Truxillic acid derivatives act as peroxisome proliferator-activated receptor gamma activators” (Bioorg Med Chem Lett, 2010).
